Results from ChEMBL document CHEMBL1140049, “Bioisosteric replacement of the pyrazole 5-aryl moiety of N-(piperidin-1-yl)-5-(4-chlorophenyl)-1-(2,4-dichlorophenyl)-4-methyl-1H-pyrazole-3-carboxamide (SR141716A). A novel series of alkynylthiophenes as potent and selective cannabinoid-1 receptor antagonists” (J Med Chem, 2008).
The source made the active and inactive calls. The calls are words filed in the database; no cut-off is given here.

Legend:
[1] = test system: HEK293; assay: Selectivity ratio of IC50 for human CB2 receptor to human CB1 receptor expressed in HEK293 cells; assay type: cell-based
[2] = target: T1, Cannabinoid receptor 1 (Homo sapiens, UniProt P21554); assay: Antagonist activity at human CB1 receptor expressed in HEK293 cells assessed as effect on [35S]gammaGTP binding relative to control; assay type: cell-based
[3] = target: Cannabinoid receptor 2 (Homo sapiens, UniProt P34972); assay: Displacement of [3H]CP-55940 from human CB2 receptor expressed in HEK293 cells; assay type: cell-based
[4] = target: T1, Cannabinoid receptor 1; assay: biochemical; assay type: cell-based, HEK293
[5] = target: T1, Cannabinoid receptor 1; assay: Antagonist activity at human CB1 receptor expressed in HEK293 cells assessed as inhibition of Eu-GTP binding; assay type: cell-based
[6] = target: T1, Cannabinoid receptor 1; assay: Agonist activity at human CB1 receptor expressed in HEK293 cells assessed as increase in [35S]gammaGTP binding relative to control; assay type: cell-based
[7] = target: T1, Cannabinoid receptor 1; assay: Displacement of [3H]SR141716A from human CB1 receptor expressed in HEK293 cells; assay type: cell-based
[8] = test system: Mus musculus; assay: Suppression of appetite in orally dosed DIO C57BL/6 mouse model; assay type: functional, organism-based
[9] = test system: Rattus norvegicus; assay: Suppression of appetite in orally dosed spontaneously feeding Wistar rat model; assay type: functional, organism-based
Outline: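 Male Wistar rats (210-270 g), singly housed on 12 h reversed light cycle over a week; single oral gavage of 3, 10 or 20 mg/kg or vehicle (20% DMSO/10% Tween-80/70% H2O) before lights off, chow supplied at 11 a.m.; food intake at 1, 2, 3, 6 h as cal per g body weight; n = 4-6.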

[10] = test system: Mus musculus; assay: Decrease in body weight in DIO C57BL/6 mouse model at 20 mg/kg, po qd for 21 days; assay type: functional, organism-based; design: dose 20 mg/kg

T1 sequence (P21554 whole entry): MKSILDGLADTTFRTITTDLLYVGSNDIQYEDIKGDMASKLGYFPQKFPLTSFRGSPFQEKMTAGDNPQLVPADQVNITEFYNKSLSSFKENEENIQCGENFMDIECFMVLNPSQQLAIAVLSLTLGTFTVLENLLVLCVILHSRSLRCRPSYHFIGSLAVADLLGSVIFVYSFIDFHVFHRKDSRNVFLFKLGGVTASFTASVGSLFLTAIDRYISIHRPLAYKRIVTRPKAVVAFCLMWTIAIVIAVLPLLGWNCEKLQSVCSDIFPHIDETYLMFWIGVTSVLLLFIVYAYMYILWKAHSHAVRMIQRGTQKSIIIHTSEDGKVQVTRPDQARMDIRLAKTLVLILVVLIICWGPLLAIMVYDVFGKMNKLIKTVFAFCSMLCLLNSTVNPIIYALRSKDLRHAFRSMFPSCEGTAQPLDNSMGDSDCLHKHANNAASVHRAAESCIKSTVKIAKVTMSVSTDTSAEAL
Cannabinoid receptor 2, sequence (P34972 whole entry): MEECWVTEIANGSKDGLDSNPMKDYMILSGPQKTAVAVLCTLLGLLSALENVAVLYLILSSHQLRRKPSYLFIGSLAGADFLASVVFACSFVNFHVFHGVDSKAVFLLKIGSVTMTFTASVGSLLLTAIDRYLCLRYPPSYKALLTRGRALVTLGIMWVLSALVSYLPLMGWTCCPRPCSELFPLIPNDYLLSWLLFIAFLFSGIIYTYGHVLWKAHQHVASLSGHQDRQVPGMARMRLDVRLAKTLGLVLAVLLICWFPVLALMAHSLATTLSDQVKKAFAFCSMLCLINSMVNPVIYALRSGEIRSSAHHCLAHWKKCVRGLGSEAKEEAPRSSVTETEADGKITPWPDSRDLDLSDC

Row | SMILES | Ratio IC50 [1] | Activity [2] | IC50 [3] [nM] | IC50 [4] [nM] | EC50 [5] [nM] | Activity [6] | IC50 [7] [nM] | Activity [8] | Activity [9] | Activity [10]
1 | Cc1c(C(=O)NN2CCCCC2)nn(-c2ccc(Cl)cc2Cl)c1-c1ccc(C#CCOc2ccccc2)s1 | 164 | Active | 7030 | 43 | 18.7 | – | – | – | – | –
2 | CCCCC#Cc1ccc(-c2c(C)c(C(=O)NN3CCCCC3)nn2-c2ccc(Cl)cc2Cl)s1 | 222 | – | 311 | 1.4 | 7.9 | Active | – | – | – | –
3 | CCOCC#Cc1ccc(-c2c(C)c(C(=O)NN3CCCCC3)nn2-c2ccc(Cl)cc2Cl)s1 | 78 | – | 986 | 12.7 | 25.5 | – | – | – | – | –
4 | Cc1c(C(=O)NN2CCCCCC2)nn(-c2ccc(Cl)cc2Cl)c1-c1ccc(C#CCC(C)C)s1 | 139 | – | 688 | 4.9 | 14.6 | Active | 1.2 | – | – | –
5 | Cc1c(C(=O)NN2CCCCC2)nn(-c2ccc(Cl)cc2Cl)c1-c1ccc(C#CC2CCCC2)s1 | 255 | – | 1810 | 7.1 | 24.5 | Active | – | – | – | –
6 | CCC#Cc1ccc(-c2c(C)c(C(=O)NN3CCCCC3)nn2-c2ccc(Cl)cc2Cl)s1 | 66 | Active | 4330 | 65.4 | 51.4 | – | – | – | – | –
7 | Cc1c(C(=O)NN2CCCCC2)nn(-c2ccc(Cl)cc2Cl)c1-c1ccc(C#CCCc2ccccc2)s1 | 285 | – | 1750 | 6.1 | 20.4 | Active | – | – | – | –
8 | Cc1c(C(=O)NN2CCCCC2)nn(-c2ccc(Cl)cc2Cl)c1-c1ccc(C#CCN(C)C)s1 | 10 | – | 1270 | 124 | 349 | – | – | – | – | –
9 | CCCC#Cc1ccc(-c2c(CC)c(C(=O)NN3CCCCC3)nn2-c2ccc(Cl)cc2Cl)s1 | 151 | – | 920 | 6.1 | 13.8 | – | 1.2 | Dose-dependent effect | Dose-dependent effect | Active
10 | Cc1c(C(=O)NN2CCCCC2)nn(-c2ccc(Cl)cc2Cl)c1-c1ccc(Cl)s1 | 26 | – | 1290 | 50.2 | 147 | – | – | – | – | –
11 | Cc1c(C(=O)NN2CC3CCCC3C2)nn(-c2ccc(Cl)cc2Cl)c1-c1ccc(C#CC2CCCCC2)s1 (centres undefined) | 221 | – | 1730 | 7.8 | 294 | Active | – | – | – | –
12 | CCC#Cc1ccc(-c2c(C)c(C(=O)NN3CC4CCCC4C3)nn2-c2ccc(Cl)cc2Cl)s1 (centres undefined) | 33 | Active | 921 | 28.3 | 35.5 | – | – | – | – | –
13 | Cc1c(C(=O)NN2CCCCC2)nn(-c2ccc(Cl)cc2Cl)c1-c1ccc(C#CC(C)(C)C)s1 | 59 | – | 1900 | 32.7 | 28.9 | Active | – | – | – | –
14 | CCCC#Cc1ccc(-c2c(C)c(C(=O)NN3CCCCCC3)nn2-c2ccc(Cl)cc2Cl)s1 | 214 | Active | 1500 | 7 | 14.1 | – | 1.2 | – | – | –
15 | CCCCCc1ccc(-c2c(C)c(C(=O)NN3CC4CCCC4C3)nn2-c2ccc(Cl)cc2Cl)s1 (centres undefined) | 178 | – | 3660 | 20.6 | 48 | – | – | – | – | –
16 | CCCC#Cc1ccc(-c2c(CC)c(C(=O)NN3CCCCCC3)nn2-c2ccc(Cl)cc2Cl)s1 | 34 | – | 310 | 8.9 | 16.5 | – | 1.2 | – | – | –
17 | CCCCC#Cc1ccc(-c2c(C)c(C(=O)NN3CC4CCCC4C3)nn2-c2ccc(Cl)cc2Cl)s1 (centres undefined) | 122 | – | 158 | 1.3 | 5.7 | Active | – | – | – | –
18 | Cc1c(C(=O)NN2CC3CCCC3C2)nn(-c2ccc(Cl)cc2Cl)c1-c1ccc(C#CC2CC2)s1 (centres undefined) | 272 | Active | 5720 | 21 | 105 | – | – | – | – | –
19 | CCC/C=C/c1ccc(-c2c(C)c(C(=O)NN3CC4CCCC4C3)nn2-c2ccc(Cl)cc2Cl)s1 (centres undefined) | 197 | – | 5410 | 27.5 | 71.4 | – | – | – | – | –
20 | Cc1c(C(=O)NN2CCCCC2)nn(-c2ccc(Cl)cc2Cl)c1-c1ccc(C#CCNC(C)C)s1 | 87 | – | 7180 | 82.4 | 390 | – | – | – | – | –
